From ChEMBL document CHEMBL1772956, “Synthesis and binding affinity of novel mono- and bivalent morphinan ligands for κ, μ, and δ opioid receptors” (Bioorg Med Chem, 2011)
The source made the active and inactive calls. The calls are words filed in the database; no cut-off is given here.

Tests used:
[1] = species on record: Homo sapiens; assay: Selectivity ratio of Ki for human kappa opioid receptor over Ki for human mu opioid receptor
[2] = species on record: Homo sapiens; assay: Selectivity ratio of Ki for human kappa opioid receptor over Ki for human delta opioid receptor
[3] = target: T1, Mu-type opioid receptor (Homo sapiens, UniProt P35372); assay: Antagonist activity at human mu-opioid receptor expressed in CHO cells assessed as inhibition of DAMGO-induced [35S]GTPgammaS binding after 60 mins by scintillation counting relative to control; type: functional, cell-based
T1 sequence (P35372 whole entry): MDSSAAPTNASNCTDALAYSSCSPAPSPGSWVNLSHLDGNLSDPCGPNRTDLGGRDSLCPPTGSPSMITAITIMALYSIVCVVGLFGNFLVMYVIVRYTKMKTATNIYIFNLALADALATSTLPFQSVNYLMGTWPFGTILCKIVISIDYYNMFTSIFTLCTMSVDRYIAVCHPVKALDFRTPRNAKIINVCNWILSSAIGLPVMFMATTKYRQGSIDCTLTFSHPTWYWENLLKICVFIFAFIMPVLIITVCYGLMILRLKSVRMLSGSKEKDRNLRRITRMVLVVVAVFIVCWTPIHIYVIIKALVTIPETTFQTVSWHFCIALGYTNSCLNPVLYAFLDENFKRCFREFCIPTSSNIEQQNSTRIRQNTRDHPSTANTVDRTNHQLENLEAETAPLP
Procedure, shortened: (§1)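 Human μ receptor CHO membranes were incubated with 200 nM DAMGO to drive [35S]GTPγS (0.08 nM) binding, with 12 compound concentrations up to 10 μM, in Tris pH 7.4/GDP/MgCl2/EGTA/NaCl buffer, 60 min at 30°C. Nonspecific binding was with 10 μM GTPγS. Samples were filtered and counted.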

[4] = target: T1, Mu-type opioid receptor; assay: Antagonist activity at human mu-opioid receptor expressed in CHO cells assessed as inhibition of DAMGO-induced [35S]GTPgammaS binding after 60 mins by scintillation counting; type: functional, cell-based; procedure, shortened: as §1
[5] = target: T2, Kappa-type opioid receptor (Homo sapiens, UniProt P41145); assay: Agonist activity at human kappa-opioid receptor expressed in CHO cells assessed as stimulation of [35S]GTPgammaS binding after 60 mins by scintillation counting relative to control; type: functional, cell-based
T2 sequence (P41145 whole entry): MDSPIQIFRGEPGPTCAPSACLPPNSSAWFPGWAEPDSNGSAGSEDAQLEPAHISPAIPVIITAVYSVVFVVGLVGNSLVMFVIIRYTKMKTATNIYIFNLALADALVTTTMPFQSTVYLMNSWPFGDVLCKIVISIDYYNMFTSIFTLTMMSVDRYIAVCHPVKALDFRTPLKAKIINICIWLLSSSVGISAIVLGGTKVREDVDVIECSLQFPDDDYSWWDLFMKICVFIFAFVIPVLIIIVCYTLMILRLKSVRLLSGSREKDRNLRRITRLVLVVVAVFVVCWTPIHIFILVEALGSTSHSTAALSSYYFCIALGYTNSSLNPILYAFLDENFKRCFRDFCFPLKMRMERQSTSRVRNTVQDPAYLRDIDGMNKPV
Procedure, shortened: (§2)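 Membranes from CHO cells stably expressing human κ or μ opioid receptor were incubated with 12 compound concentrations in 50 mM Tris-HCl pH 7.4 with 3 μM GDP, 3 mM MgCl2, 0.2 mM EGTA and 100 mM NaCl. [35S]GTPγS was 0.08 nM final, 60 min at 30°C, and 10 μM GTPγS gave nonspecific binding. Samples were filtered and counted. EC50 and Emax (% stimulation over basal) came from three experiments in triplicate.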

[6] = target: T2, Kappa-type opioid receptor; assay: Antagonist activity at human kappa-opioid receptor expressed in CHO cells assessed as inhibition of U69593-induced [35S]GTPgammaS binding after 60 mins by scintillation counting; type: functional, cell-based
[7] = target: T1, Mu-type opioid receptor; assay: biochemical; type: cell-based, CHO
[8] = target: Delta-type opioid receptor (Homo sapiens, UniProt P41143); assay: Displacement of [3H]naltrindole from human delta-opioid receptor expressed in CHO cells after 3 hrs by scintillation counting; type: cell-based
Chain of Delta-type opioid receptor (P41143 whole entry): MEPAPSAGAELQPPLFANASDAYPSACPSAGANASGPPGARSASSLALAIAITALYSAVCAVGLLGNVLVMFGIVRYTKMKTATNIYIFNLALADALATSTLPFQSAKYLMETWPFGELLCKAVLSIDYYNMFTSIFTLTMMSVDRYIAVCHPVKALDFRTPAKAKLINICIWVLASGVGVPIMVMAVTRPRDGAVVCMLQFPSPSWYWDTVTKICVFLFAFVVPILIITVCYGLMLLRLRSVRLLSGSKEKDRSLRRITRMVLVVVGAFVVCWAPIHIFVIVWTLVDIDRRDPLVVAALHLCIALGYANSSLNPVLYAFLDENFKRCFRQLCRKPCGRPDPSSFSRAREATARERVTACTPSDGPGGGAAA

[9] = target: T2, Kappa-type opioid receptor; assay: biochemical; type: cell-based, CHO
[10] = target: T2, Kappa-type opioid receptor; assay: Agonist activity at human kappa-opioid receptor expressed in CHO cells assessed as stimulation of [35S]GTPgammaS binding after 60 mins by scintillation counting; type: functional, cell-based; procedure, shortened: as §2
[11] = target: T1, Mu-type opioid receptor; assay: Agonist activity at human mu-opioid receptor expressed in CHO cells assessed as stimulation of [35S]GTPgammaS binding after 60 mins by scintillation counting; type: functional, cell-based; procedure, shortened: as §2
[12] = target: T2, Kappa-type opioid receptor; assay: Antagonist activity at human kappa-opioid receptor expressed in CHO cells assessed as inhibition of U69593-induced [35S]GTPgammaS binding after 60 mins by scintillation counting relative to control; type: functional, cell-based
[13] = target: T1, Mu-type opioid receptor; assay: Agonist activity at human mu-opioid receptor expressed in CHO cells assessed as stimulation of [35S]GTPgammaS binding after 60 mins by scintillation counting relative to control; type: functional, cell-based; procedure, shortened: as §2
[14] = target: T1, Mu-type opioid receptor; assay: Antagonist activity at human mu-opioid receptor expressed in CHO cells assessed as inhibition of DAMGO-induced [35S]GTPgammaS binding at 10 uM after 60 mins by scintillation counting; type: functional, cell-based; procedure, shortened: as §1
[15] = target: T1, Mu-type opioid receptor; assay: Antagonist activity at human mu-opioid receptor expressed in CHO cells assessed as inhibition of DAMGO-induced [35S]GTPgammaS binding at 10 uM after 60 mins by scintillation counting relative to control; type: functional, cell-based; procedure, shortened: as §1

Nc1nc2cc3c(cc2s1)C[C@@H]1[C@@H]2CCCC[C@]32CCN1CC1CC1
Ratio Ki [1]: 31 | Ratio Ki [2]: 592

C=CCN1CC[C@]23c4c5ccc(OC(=O)CCCCCCCCC(=O)Oc6ccc7c(c6)[C@@]68CCCC[C@@]6(OC)[C@@H](C7)N(CC6CCC6)CC8)c4O[C@H]2C(=O)CC[C@@]3(O)[C@H]1C5
Imax [3]: 45% | IC50 [4]: 19 nM | Emax [5]: 80% | IC50 ([6]; read-out: IC50): 7.7 nM | Ki [7]: 0.55 nM | Ratio Ki [1]: 4 | Ki [8]: 39 nM | Ki [9]: 0.14 nM | EC50 [10]: 18 nM | Ratio Ki [2]: 280 | EC50 [11]: 10 nM | Imax [12]: 33% | Emax [13]: 62%

O=C(CCCCCCCCC(=O)Oc1ccc2c(c1)[C@@]13CCCC[C@@]1(O)[C@@H](C2)N(CC1CCC1)CC3)Oc1ccc2c(c1)[C@@]13CCCC[C@H]1[C@@H](C2)N(CC1CCC1)CC3
Imax [3]: 50% | IC50 [4]: 3.4 nM | Emax [5]: 100% | IC50 ([6]; read-out: IC50): 3.7 nM | Ki [7]: 0.089 nM | Ratio Ki [1]: 1 | Ki [8]: 8 nM | Ki [9]: 0.073 nM | EC50 [10]: 0.84 nM | Ratio Ki [2]: 110 | EC50 [11]: 1.2 nM | Imax [12]: 23% | Emax [13]: 46%

CO[C@@]12CCCC[C@@]13CCN(CC1CCC1)[C@@H]2Cc1ccc(OC(=O)CCCCCCCCC(=O)OCc2ccccc2)cc13
Imax [3]: 28% | IC50 [4]: 7.6 nM | Emax [5]: 90% | IC50 ([6]; read-out: IC50): 6.4 nM | Ki [7]: 0.15 nM | Ratio Ki [1]: 1 | Ki [8]: 14 nM | Ki [9]: 0.23 nM | EC50 [10]: 2.1 nM | Ratio Ki [2]: 93 | EC50 [11]: 1.7 nM | Imax [12]: 30% | Emax [13]: 54%

CO[C@@]12CCCC[C@@]13CCN(CC1CCC1)[C@@H]2Cc1ccc(OC(=O)CCCCCCCCC(=O)Oc2ccc4c(c2)[C@@]25CCCC[C@@]2(OC)[C@@H](C4)N(CC2CCC2)CC5)cc13
Imax [3]: 44% | IC50 [4]: 260 nM | Emax [5]: 83% | IC50 ([6]; read-out: IC50): 17 nM | Ki [7]: 0.26 nM | Ratio Ki [1]: 1 | Ki [8]: 13 nM | Ki [9]: 0.37 nM | EC50 [10]: 2.4 nM | Ratio Ki [2]: 50 | EC50 [11]: 1.8 nM | Imax [12]: 43% | Emax [13]: 42%

C=CCN1CC[C@]23c4c5ccc(OC(=O)CCCCCCCCC(=O)Oc6ccc7c(c6)[C@@]68CCCC[C@@]6(O)[C@@H](C7)N(CC6CCC6)CC8)c4O[C@H]2C(=O)CC[C@@]3(O)[C@H]1C5
Imax [3]: 73% | IC50 [4]: 34 nM | Emax [5]: 74% | IC50 ([6]; read-out: IC50): 49 nM | Ki [7]: 0.82 nM | Ratio Ki [1]: 3 | Ki [8]: 35 nM | Ki [9]: 0.28 nM | EC50 [10]: 12 nM | Ratio Ki [2]: 130 | EC50 [11]: 2 nM | Imax [12]: 35% | Emax [13]: 19%

c1c2c(cc3sc(NCCCCCCCCCCNc4nc5cc6c(cc5s4)C[C@@H]4[C@@H]5CCCC[C@]65CCN4CC4CC4)nc13)C[C@@H]1[C@@H]3CCCC[C@]23CCN1CC1CC1
Imax [3]: 71% | IC50 [4]: 390 nM | Emax [5]: 130% | IC50 ([6]; cho): Not Active | Ki [7]: 2.5 nM | Ratio Ki [1]: 9 | Ki [8]: 39 nM | Ki [9]: 0.27 nM | EC50 [10]: 7.3 nM | Ratio Ki [2]: 140 | EC50 [11]: 22 nM | Imax [12]: inactive | Emax [13]: 38%

O=C(CCCCCCCCC(=O)Oc1ccc2c(c1)[C@@]13CCCC[C@H]1[C@@H](C2)N(CC1CCC1)CC3)Oc1ccc2c(c1)[C@@]13CCCC[C@H]1[C@@H](C2)N(CC1CCC1)CC3
Ratio Ki [1]: 2 | Ratio Ki [2]: 90

O=C(/C=C/C(=O)Oc1ccc2c(c1)[C@@]13CCCC[C@H]1[C@@H](C2)N(CC1CCC1)CC3)Oc1ccc2c(c1)[C@@]13CCCC[C@H]1[C@@H](C2)N(CC1CCC1)CC3
Ratio Ki [1]: 3 | Ratio Ki [2]: 120

O=C(CCCCCCCCC(=O)Nc1nc2cc3c(cc2s1)C[C@@H]1[C@@H]2CCCC[C@]32CCN1CC1CC1)Nc1nc2cc3c(cc2s1)C[C@@H]1[C@@H]2CCCC[C@]32CCN1CC1CC1
inhibition [14]: inactive | Emax [5]: 130% | IC50 ([6]; cho): Not Active | inhibition [15]: 74% | Ki [7]: 8.8 nM | Ratio Ki [1]: 24 | Ki [8]: 170 nM | Ki [9]: 0.37 nM | EC50 [10]: 5.5 nM | Ratio Ki [2]: 460 | EC50 [11]: 130 nM | Imax [12]: inactive | Emax [13]: 25%

CO[C@@]12CCCC[C@@]13CCN(CC1CCC1)[C@@H]2Cc1ccc(O)cc13
Imax [3]: 50% | IC50 [4]: 9.3 nM | Emax [5]: 90% | IC50 ([6]; read-out: IC50): 22 nM | Ki [7]: 0.14 nM | Ratio Ki [1]: 1 | Ki [8]: 8.1 nM | Ki [9]: 0.2 nM | EC50 [10]: 2.8 nM | Ratio Ki [2]: 58 | EC50 [11]: 3.6 nM | Imax [12]: 37% | Emax [13]: 50%
